From ChEMBL document CHEMBL1122898, “Antiulcer agents. 1. Gastric antisecretory and cytoprotective properties of substituted imidazo[1,2-a]pyridines” (1985)

Legend:
Type in all cases: functional
Rattus norvegicus [1] = assay: Gastric antisecretory activity in the pylorus-ligated rat and the reduction in acid output was measured after 4 hr by intraperitoneal (ip) administration of 40 mg/kg dose.
Procedure, shortened: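 Male Charles River CD rats, 150–200 g, fasted 24 h. Pylorus ligated under Brevital anesthesia. 40 mg/kg given ip in 2.5% Tween 80 at ligation. Stomach contents collected at 4 h and titrated with 0.1 N NaOH to pH 7.0. % inhibition from mean AO, 6 treated vs 8 control rats. Student's t test.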

Canis familiaris [2] = assay: Inhibition of histamine stimulated gastric acid secretion in adult mongrel dogs at dose 2 mg/kg given intravenously; details: Canis lupus familiaris, Stomach, route intravenous
Procedure, shortened: (§1)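 Dogs with Heidenhain pouches, 12–18 kg, fasted 18 h. Compound given iv in 3 mL or by gavage in 5 mL of 0.4% methylcellulose/saline, 1 h after infusion start. 30-min collections titrated. Summed 3-h AO against the same dog's control AO gives % inhibition. Usually one dog per compound.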

Canis familiaris [3] = assay: Inhibition of histamine stimulated gastric acid secretion in adult mongrel dogs at dose 5 mg/kg given intravenously; details: Canis lupus familiaris, Stomach, route intravenous; procedure, shortened: as §1
Canis familiaris [4] = assay: Inhibition of histamine stimulated gastric acid secretion in adult mongrel dogs at dose 8 mg/kg given orally; details: Canis lupus familiaris, Stomach, route oral; procedure, shortened: as §1
Rattus norvegicus [5] = organism: Rattus norvegicus; assay: Oral gastric cytoprotective activity in the rat against ethanol-induced lesions; details: Stomach
Procedure, shortened: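 Rats fasted and water-deprived for 20 h. Compound given orally, 1–30 mg/kg in 0.4% methylcellulose/saline, 30 min before 1 mL absolute ethanol po. Killed 1 h after ethanol. Linear hemorrhagic lesion lengths totalled per stomach, expressed as group mean. ED50 by linear regression.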

Canis familiaris [6] = assay: Inhibition of histamine stimulated gastric acid secretion in mongrel dogs following 4 mg/kg p.o. administration.; details: Canis lupus familiaris, Stomach, route oral; procedure, shortened: as §1

Structure (SMILES) | inhibition in vivo at 40 mg/kg (Rattus norvegicus [1]) | inhibition in vivo at 2 mg/kg (Canis familiaris [2]) | inhibition in vivo at 5 mg/kg (Canis familiaris [3]) | inhibition in vivo at 8 mg/kg (Canis familiaris [4]) | ED50 (Rattus norvegicus [5]) | inhibition in vivo at 4 mg/kg (Canis familiaris [6])
Cc1nc2c(C[S+]([O-])c3ccccc3)cccn2c1C (stereo unspecified) | 42% | 0% |  |  |  | 
CCCCC(=O)OCc1c(C)nc2c(OCc3ccccc3)cccn12 | 45% |  | 96% | 13% |  | 
Cc1nc2cc(CCc3ccccc3)ccn2c1CC#N | 11% | 26% |  |  | 3 mg/kg | 
Cc1cc(C)c(COc2cccn3c(CC#N)c(C)nc23)c(C)c1 | 49% | 22% | 86% | 40% |  | 0%
Cc1nc2c(OCc3ccoc3)cccn2c1CC#N | 99% |  | 60% | 42% | 1.4 mg/kg | 
CCOC(=O)c1c(C)nc2c(OCc3ccccc3)cccn12 | 22% |  |  |  |  | 
Cc1nc2c(OCc3ccc(S(C)(=O)=O)cc3)cccn2c1CC#N | 2% |  |  |  |  | 
CCSCc1c(C)nc2c(OCc3ccccc3)cccn12 | 36% |  | 0% |  |  | 
CC(=O)c1c(C)nc2c(OCc3ccccc3)cccn12 | 57% |  | 9% |  |  | 
Cc1nc2c(OCc3ccccc3)cccn2c1CC(=N)N | 79% |  | 0% |  |  | 
Cc1nc2c(OCc3ccc(C#N)cc3)cccn2c1CC#N | 69% |  | 71% | 33% | 8 mg/kg | 0%
Cc1nc2c(OCc3ccccc3)cccn2c1CC1=NCCN1 | 69% |  |  |  |  | 
Cc1nc2c(OCc3ccccc3)cccn2c1CCC#N | 40% |  | 20% |  | 1.5 mg/kg | 
Cc1nc2c(OCc3ccccc3)cccn2c1C(C)(C)C#N | 57% |  | 0% |  | 12.3 mg/kg | 
Cc1nc2c(OCc3ccc(F)cc3)cccn2c1CC#N | 99% |  | 95% | 87% | 5 mg/kg | 35%
Cc1nc2c(OCc3ccccc3)cccn2c1C(N)=O | 42% |  | 2% |  |  | 
Cc1cn2cccc(OCc3ccccc3)c2n1 | 62% | 61% | 70% | 0% | 4 mg/kg | 
N#CCc1c(C(F)(F)F)nc2c(OCc3ccccc3)cccn12 | 0% |  | 0% |  |  | 
Cc1nc2c(OC(C)c3ccccc3)cccn2c1CC#N (stereo unspecified) | 96% | 78% | 97% | 45% | 3.7 mg/kg | 6%
Cc1nc2c(OCc3cccnc3)cccn2c1CC#N | 46% |  | 8% |  | 7.4 mg/kg | 
CNC(=O)Cc1c(C)nc2c(OCc3ccccc3)cccn12 | 24% |  | 14% |  |  | 
CC(C)c1nc2c(OCc3ccccc3)cccn2c1CC#N | 72% |  | 96% | 39% | 5 mg/kg | 36%
Cc1nc2c(OCc3ccccc3F)cccn2c1CC#N | 96% |  | 97% | 65% | 6 mg/kg | 34%
Cc1nc2c(OCc3ccccn3)cccn2c1CC#N | 56% |  | 29% |  | 2.4 mg/kg | 
Cc1nc2c(O)cccn2c1CC#N | 0% |  | 0% |  |  | 
Cc1nc2c(OCc3ccc(C(C)(C)C)cc3)cccn2c1CC#N | 47% |  | 52% | 47% |  | 37%
CCc1c(C)nc2c(OCc3ccccc3)cccn12 |  | 37% |  |  | 2 mg/kg | 
Cc1nc2c([S+]([O-])Cc3ccccc3)cccn2c1CC#N (stereo unspecified) | 37% |  | 26% |  | 5 mg/kg | 
Cc1nc2ccc(CCc3ccccc3)cn2c1CC#N | 8% |  | 0% |  | 2.7 mg/kg | 
Cc1nc2c(OCc3ccccc3)cccn2c1CC(=O)O | 12% |  | 24% |  |  | 
